For assay [1], the system named is Pseudomonas aeruginosa. Briefly: Ratio of antimicrobial activity against Pseudomonas aeruginosa PAO1 grown as biofilm assessed as concentration and time required inactivate 2 log bacterial cells to antimicrobial activity against Pseudomonas aeruginosa PAO1 grown as planktonic cells assessed as concentration and time required inactivate 2 log bacterial cells. In kind it is functional. Summed up: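 Ratio computed as biofilm CT over planktonic CT for 2-log inactivation of PAO1. Biofilm values come from coupons exposed to 10 mg/liter agent. Planktonic values come from 10^6 CFU/ml suspensions exposed to 1 or 10 mg/liter. Both were measured by plate count.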

Assay [2] has as its system Pseudomonas aeruginosa. As to the kind of experiment: Antimicrobial activity against Pseudomonas aeruginosa PAO1 grown as biofilm assessed as membrane integrity by BacLight Live/Dead staining. In kind it is functional. The method in brief: (§1)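 P. aeruginosa PAO1 reactor-grown biofilm coupons soaked in 10 mg/liter agent without stirring. Coupons stained 1 h in the dark with BacLight Syto9/propidium iodide or CTC (1.6 μg/ml, 37°C) plus DAPI (10 μg/ml), then imaged by confocal microscopy. Ratios are read at the point where plate-count culturability fell to 60%, normalized to untreated biofilm.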

Assay [3] concerns Pseudomonas aeruginosa. As to the kind of experiment: Antimicrobial activity against Pseudomonas aeruginosa PAO1 grown as biofilm assessed as respiratory activity by CTC-DAPI staining. In kind it is functional, organism-based. The method in brief: as §1
Assay [4] concerns Pseudomonas aeruginosa. Briefly: Antimicrobial activity against Pseudomonas aeruginosa PAO1 assessed as log reduction in bacterial count at 10 mg/L after 50 mins by plate count method. Format: functional. Summed up:
(§2)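 P. aeruginosa PAO1 biofilm grown on reactor coupons (24 h batch in 1/100-strength TSB, room temp, 100 rpm, then 24 h continuous flow in 1/300-strength TSB). Coupons rinsed and soaked unstirred in 10 mg/liter agent. Biofilm removed by sonication/vortexing in PBS. Counts by plate count (24 h, 37°C), CTC (1.6 μg/ml) or Syto9/propidium iodide stain on filtered cells, each normalized to DAPI total and to untreated biofilm; log10 reduction.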

Assay [5] deals with Pseudomonas aeruginosa. Briefly: Antimicrobial activity against Pseudomonas aeruginosa PAO1 assessed as log reduction in bacterial count at 10 mg/L after 50 mins by BacLight Live/Dead staining. Format: functional. Summed up: as §2
Assay [6] relates to Pseudomonas aeruginosa. As to the kind of experiment: Antimicrobial activity against Pseudomonas aeruginosa PAO1 grown as biofilm assessed as concentration and time required inactivate 2 log bacterial cells. In kind it is functional. Summed up: (§3)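 PAO1 biofilm grown 24 h batch then 24 h continuous flow on coupons, exposed to 10 mg/liter agent unstirred. Biofilm dislodged by sonication/vortexing, plate counted after 24 h at 37°C in triplicate. Log10 reduction plotted against concentration × contact time; CT for 2-log inactivation taken by extrapolating the curve. Experiments repeated 2–3 times.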

Assay [7] deals with Pseudomonas aeruginosa. As to the kind of experiment: Antimicrobial activity against Pseudomonas aeruginosa PAO1 grown as biofilms. Format: functional, organism-based. Summed up:
as §3

Assay [8] concerns Pseudomonas aeruginosa. Briefly: Antimicrobial activity against Pseudomonas aeruginosa PAO1 grown as planktonic cells assessed as concentration and time required inactivate 1 log bacterial cells. In kind it is functional. The method in brief:
(§4)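 Washed overnight PAO1 cultures at 10^6 CFU/ml in 50 ml, exposed to agent at 1 or 10 mg/liter (data averaged) in capped flasks with slow magnetic stirring. Survival by plate count only. Log10 reduction plotted against CT (mg·min/liter); CT90 or 2-log CT read or extrapolated from the curve.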

Assay [9] has as its system Pseudomonas aeruginosa. As to the kind of experiment: Antimicrobial activity against Pseudomonas aeruginosa PAO1 assessed as log reduction in bacterial count at 10 mg/L after 50 mins by CTC staining. Format: functional. The method in brief: as §2
The subject of assay [10] is Pseudomonas aeruginosa. Briefly: Antimicrobial activity against Pseudomonas aeruginosa PAO1 grown as planktonic cells assessed as concentration and time required inactivate 2 log bacterial cells. In kind it is functional. Summed up: as §4

Activity calls are given as the source filed them. The rule behind the calls is not given here.

In the case of `NC[C@H]1O[C@H](O[C@H]2[C@H](O)[C@@H](O[C@H]3O[C@H](CO)[C@@H](O)[C@H](N)[C@H]3O)[C@H](N)C[C@@H]2N)[C@H](N)C[C@@H]1O` [TOBRAMYCIN], the Ratio in the assay with Pseudomonas aeruginosa [1] came out at 33. The Activity in the assay with Pseudomonas aeruginosa [2] came out at 70%; in the assay with Pseudomonas aeruginosa [6], 1000 mg·min/L; in the assay with Pseudomonas aeruginosa [8], 20 mg·min/L; in the assay with Pseudomonas aeruginosa [10], 30 mg·min/L. For the same molecule, the outcome in the assay on Pseudomonas aeruginosa [3] and in the assay on Pseudomonas aeruginosa [7] was Active. For the same molecule, the values for the FC in the assay with Pseudomonas aeruginosa [4], in the assay on Pseudomonas aeruginosa [5] and in the assay with Pseudomonas aeruginosa [9] were 1.5, 0.2 and 0.9, respectively.

The record behind these values is ChEMBL document CHEMBL1275406, “Comparison of the antimicrobial effects of chlorine, silver ion, and tobramycin on biofilm” (2008).
